The source of these data is ChEMBL document CHEMBL3997823, “New homoisoflavonoid analogues protect cells by regulating autophagy” (Bioorg Med Chem Lett, 2017).

Activity calls are given as the source filed them. The rule behind the calls is not given here. Where only a bound is given, the exact number is not on record here.

The test system of series [1] is H9c2. The experiment in a line: Cardioprotective activity against H2O2-induced injury in rat H9C2 cells assessed as increase in cell viability preincubated for 24 hrs followed by H2O2 addition measured after 24 hrs by MTT assay.
Series [2] concerns SH-SY5Y. The experiment in a line: Neuroprotective activity against MPP+-induced injury in human SH-SY5Y cells assessed as cell viability at 5 uM preincubated for 16 hrs followed by MPP+ addition measured after 8 hrs (reference value: 40.71 to 55.85%). Type of series: functional. Conditions: read-out: Activity.
For series [3], the system named is SH-SY5Y. The experiment in a line: Neuroprotective activity against MPP+-induced injury in human SH-SY5Y cells assessed as cell viability at 50 uM preincubated for 16 hrs followed by MPP+ addition measured after 8 hrs (reference value: 40.71 to 55.85%). Type of series: functional. Conditions: read-out: Activity.
The subject of series [4] is SH-SY5Y. The experiment in a line: Induction of autophagy in human SH-SY5Y cells transfected with GFP-LC3 at 5 uM by MDC staining-based fluorescence microscopic method. Type of series: functional, cell-based.
Series [5] relates to SH-SY5Y. The experiment in a line: Induction of autophagy in human SH-SY5Y cells at 12.5 to 50 uM after 24 by MDC staining-based flow cytometric method. Type of series: functional, cell-based. In a few lines:
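SH-SY5Y cells were treated with compound for the indicated times, then stained with monodansylcadaverine. The MDC-positive cell ratio was measured by flow cytometry as the quantitative autophagy read-out.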

In series [6] the test system is H9c2. The experiment in a line: Cardioprotective activity against H2O2-induced injury in […] H9C2 cells assessed as increase in cell viability preincubated for 24 hrs followed by H2O2 addition measured after 24 hrs by MTT assay. Type of series: functional, cell-based. Conditions: Rattus norvegicus. In a few lines: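 H9c2 cardiomyocytes injured with H2O2; cell viability read-out, with diazoxide as positive control.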
(In general: Tetrazolium assays rely on reduction of a dye to a coloured formazan, in cell work by metabolically active cells.)

Series [7] in a line: Cytotoxicity against human SH-SY5Y cells assessed as inhibition of cell growth at 50 uM after 72 hrs by MTT assay relative to control. Type of series: cell-based.
A short description of series [8]: Cytotoxicity against human MCF7 cells assessed as inhibition of cell growth at 50 uM after 72 hrs by MTT assay relative to control. Type of series: cell-based.

One may read the EC50 as the midpoint of the concentration-response curve. Take `COc1cccc(Cc2coc3cc(O)cc(O)c3c2=O)c1`: in series [1], the EC50 is more than 100 µM.
With `COc1ccc(Cc2coc3cc(O)cc(O)c3c2=O)cc1OC`, in series [2], the viability at 5 µM stood at 60.3%. The viability at 50 µM in series [3] stood at 60.9%. For the same compound, the result in series [4] and in series [5] was Active. Also, the EC50 in series [1] came out at 12.1 µM.
`COc1ccc(Cc2coc3cc(O)ccc3c2=O)cc1`: the concentration for a half-maximal effect (EC50) in series [1] was 32.1 µM.
As to `COc1ccc(Cc2coc3cc(OC(C)=O)cc(O)c3c2=O)cc1`, the concentration giving a half-maximal response (EC50) in series [1] was more than 100 µM.
The same measure, in the same setting: with `COc1ccc(Cc2coc3cc(OC)cc(OC)c3c2=O)cc1` the figure was more than 100 µM; with `COc1ccccc1Cc1coc2cccc(O)c2c1=O`, more than 100 µM; with `COc1ccccc1Cc1coc2cc(O)cc(O)c2c1=O`, 24.4 µM.
The same measure, in the same setting: with `COc1ccc(Cc2coc3cc(OCCCl)cc(O)c3c2=O)cc1` the figure was more than 100 µM; with `O=c1c(Cc2ccc(C(F)(F)F)cc2)coc2cc(O)cc(O)c12`, 12.7 µM.
The same measure, in the same setting: then `COc1ccc(Cc2coc3cccc(O)c3c2=O)cc1`, with more than 100 µM.
Regarding `COc1ccccc1Cc1coc2cc(O)ccc2c1=O`, in series [2], the viability at 5 µM was determined as 38.1%. For the same compound, the viability at 50 µM in series [3] came to 37.5%. For the same compound, the EC50 in series [1] is 12.7 µM.
In the case of `COc1cc(OC)c2c(=O)c(Cc3ccc(Cl)c(Cl)c3)coc2c1`, in series [2], the viability at 5 µM was found to be 62.4%. In addition, the viability at 50 µM in series [3] was determined as 48.9%. Also, the result in series [4] was Active. Moreover, the EC50 in series [1] was found to be 23.8 µM.
Turning to `COc1ccc(Cc2coc3cc(OCCCCCl)cc(O)c3c2=O)cc1`, the EC50 in series [1] is more than 100 µM.
Same read-out and setting: with `COc1ccc(Cc2coc3cc(OCC=C(C)C)cc(O)c3c2=O)cc1` the figure was more than 100 µM; with `COc1ccc(Cc2coc3cc(O)cc(O)c3c2=O)cc1`, more than 100 µM.
`COc1ccc(Cc2coc3cc(OC(=O)N(C)C)cc(O)c3c2=O)cc1`: in series [2], the viability at 5 µM worked out at 42.5%. For the same compound, the viability at 50 µM in series [3] turned out to be 35.5%. In addition, the EC50 in series [1] worked out at 19.9 µM.
The corresponding values for `COc1cc(OC)c2c(=O)c(Cc3cccs3)coc2c1` are 37.8%, 42.2% and 74.3 µM.
Usually inhibition stands for how much of the control response was suppressed. Regarding `COc1cc(OC)c(OC)cc1Cc1coc2cc(O)cc(O)c2c1=O`, the viability at 5 µM in series [2] came to 62.1%. Moreover, the EC50 in series [6] turned out to be 15.7 µM. In series [3], the viability at 50 µM is 48.4%. The inhibition at 72 h, 50 µM was determined as 15.3% in series [7] and 49.5% in series [8].
Turning to `COc1cc(OC)c2c(=O)c(Cc3ccc(C(F)(F)F)cc3)coc2c1`, the EC50 in series [1] was more than 100 µM.
On the same count and under the same terms, then `CCC(=O)Oc1cc(O)c2c(=O)c(Cc3ccc(OC)cc3)coc2c1`, with more than 100 µM.
